Experimental data pooled from the literature.
In brackets after ≈: the same amount, converted by molar mass.

CC1=NN(CNc2ccccn2)C(=O)C1=NNn1c(-c2ccccc2)nc2ccccc2c1=O  MIC (Salmonella enterica; microbial growth, broth dilution; PARATYPHI; 24 h): 55.2 µM
C=C(C)[C@H]1Cc2c(ccc3c2O[C@@H]2COc4cc(OC)c(OC)cc4[C@@H]2C3=O)O1  IC50 (ReNcell VM; cell growth or viability, imaging; 24 h): ~280 nM
CC1=CC(=O)[C@H]2O[C@]1(C)O[C@H]([C@H](C)/C=C(C)/C=C/C(O)=C1/C(=O)CNC1=O)[C@H]2C  MIC (Bacillus cereus; microbial growth): 25 µM
COc1ccc(Cc2cc(C)cc(=O)n2O)cc1  MIC80 (Cryptococcus gattii; microbial growth): 2.3 µM (≈ 0.564 µg/mL)
CC[C@H]1OC(=O)[C@H](C)[C@@H](O[C@H]2C[C@@](C)(OC)[C@@H](O)[C@H](C)O2)[C@H](C)[C@@H](O[C@@H]2O[C@H](C)C[C@H](N(C)C)[C@H]2O)[C@](C)(O)C[C@@H](C)C(=O)[C@H](C)[C@@H](O)[C@]1(C)O  MIC (Bacillus cereus; microbial growth): 3.13 µM
COc1ccccc1Cc1cc(C)cc(=O)n1O  MIC80 (Cryptococcus gattii; microbial growth): 1.5 µM (≈ 0.368 µg/mL)
CC1=NN(CNC(=O)c2ccccc2)C(=O)C1=NNn1c(-c2ccccc2)nc2ccccc2c1=O  MIC (Salmonella enterica; microbial growth, broth dilution; PARATYPHI; 24 h): 51.9 µM
COc1ccc(C[C@H](NC(=O)[C@H](C)NC(=O)CN2CCOCC2)C(=O)N[C@@H](Cc2ccccc2)C(=O)[C@@]2(C)CO2)cc1  IC50 (RPMI-8226; cell growth or viability, MTS; 72 h): 213 nM
NC[C@H]1O[C@H](O[C@H]2[C@H](O)[C@@H](O[C@H]3O[C@H](CO)[C@@H](O)[C@H](N)[C@H]3O)[C@H](N)C[C@@H]2N)[C@H](N)C[C@@H]1O  MIC (Bacillus cereus; microbial growth; ATCC11778): 18.8 µg/mL
CCCCCCCCCCCC(=O)OC[C@H]1O[C@@H](n2cc(C)c(=O)[nH]c2=O)C[C@@H]1OC(=O)c1ccc(C(C)(C)C)cc1  MBC (Bacillus cereus; microbial killing, broth dilution): 8 µg/mL (≈ 13.7 µM)
Cc1cc(NS(=O)(=O)c2ccc(N)cc2)no1  MIC (Salmonella enterica; microbial growth; CHOLERAESUIS; 20 h, pH 7.2): 2050 µg/mL
CCC1(c2ccc(N)cc2)CCC(=O)NC1=O (centres unmarked)  IC50 (IOSE-144; cell growth or viability, CCK-8; 48 h): > 50000 nM
Cc1cc(CC2CCCCC2)n(O)c(=O)c1  MIC80 (Cryptococcus gattii; microbial growth): 1.7 µM (≈ 0.376 µg/mL)
CCCCCCCCCCCC(=O)OC[C@H]1O[C@@H](n2cc(C)c(=O)[nH]c2=O)C[C@@H]1O  MIC (Bacillus cereus; microbial growth, broth dilution): 4 µg/mL
CO/N=C(\C(=O)N[C@@H]1C(=O)N2C(C(=O)O)=C(CSc3nc(=O)c(=O)[nH]n3C)CS[C@H]12)c1csc(N)n1  MIC (Salmonella enterica; microbial growth; CHOLERAESUIS; 20 h, pH 7.2): 0.0625 µg/mL
O=c1[nH]cc(F)c(=O)[nH]1  MBC (Shigella dysenteriae; microbial killing, broth dilution; 48 h): 8 µg/mL (≈ 61.5 µM)
CC(C=CC(O)=C1C(=O)CNC1=O)=CC(C)C1OC2(C)OC(C(O)C=C2C)C1C (centres unmarked)  MIC (Bacillus cereus; microbial growth): > 100 µM
CC(C)C[C@H](NC(=O)[C@H](Cc1c[nH]c2ccccc12)NC(=O)[C@H](C)NC(=O)OCc1ccccc1)C(=O)C(=O)Nc1ccccc1  IC50 (RPMI-8226; cell growth or viability, MTS; 72 h): 760 nM
COc1cc(Cc2cnc(N)nc2N)cc(OC)c1OC  MBC (Shigella dysenteriae; microbial killing, broth dilution; 48 h): 32 µg/mL (≈ 110 µM)
CS(=O)(=O)c1ccc([C@@H](O)[C@@H](CF)NC(=O)C(Cl)Cl)cc1  MIC (Salmonella enterica; microbial growth; CHOLERAESUIS; 20 h, pH 5.5): 4 µg/mL
CC(=O)c1cccc(NC(=O)C(=O)[C@H](CC(C)C)NC(=O)[C@H](CC(C)C)NC(=O)[C@H](CC(C)C)NC(=O)OCc2ccccc2)c1  IC50 (RPMI-8226; cell growth or viability, MTS; 72 h): 48.7 nM
CO/N=C(\C(=O)N[C@@H]1C(=O)N2C(C(=O)O)=C(CSC(=O)c3ccco3)CS[C@H]12)c1csc(N)n1  MIC (Salmonella enterica; microbial growth; CHOLERAESUIS; 20 h, pH 5.5): 1 µg/mL
Cc1cc(Cc2ccc(Cl)cc2)n(O)c(=O)c1  MIC80 (Cryptococcus gattii; microbial growth): 3 µM (≈ 0.749 µg/mL)
